Measurements taken from ChEMBL document CHEMBL1133716, “AMP deaminase inhibitors. 3. SAR of 3-(carboxyarylalkyl)coformycin aglycon analogues” (J Med Chem, 2000).

Legend:
[1] = Inhibitory activity against porcine heart Adenylate deaminase (AMPDA); set-up: species or system Sus scrofa
How it was run: (§1)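 Values are reported as Ki against porcine heart AMPDA, determined by a procedure described in earlier work.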

[2] = biological target: T1, Adenosine deaminase (Bos taurus, UniProt P56658); assay: Inhibitory activity against calf intestinal Adenosine deaminase (ADA)
T1 sequence (P56658 whole entry): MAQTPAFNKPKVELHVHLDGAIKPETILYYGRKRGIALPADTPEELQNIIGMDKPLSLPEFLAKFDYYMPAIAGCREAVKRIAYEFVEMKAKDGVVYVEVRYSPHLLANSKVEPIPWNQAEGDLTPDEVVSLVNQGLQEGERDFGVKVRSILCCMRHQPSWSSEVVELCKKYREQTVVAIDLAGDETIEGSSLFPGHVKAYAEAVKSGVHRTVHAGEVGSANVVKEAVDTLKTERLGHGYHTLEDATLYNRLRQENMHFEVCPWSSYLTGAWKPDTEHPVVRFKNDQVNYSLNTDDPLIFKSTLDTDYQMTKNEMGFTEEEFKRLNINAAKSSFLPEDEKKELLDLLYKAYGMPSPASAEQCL

[3] = biological target: T1, Adenosine deaminase; assay: Compound was evaluated for its inhibitory activity against calf intestinal Adenosine deaminase (ADA)
[4] = Compound was evaluated for its inhibitory activity against porcine heart adenylate deaminase (AMPDA); set-up: species or system Sus scrofa; how it was run: as §1

Row | Compound | Ki [1] [µM] | Ki [2] [µM] | Ki [3] [µM] | Ki [4] [µM]
1 | O=C(O)c1cccc(C#CCn2cnc3c2NC=NCC3O)c1 (stereo unspecified) | > 125 | 2.3 |  | 
2 | COC(=O)c1ccc(OC)c(CCn2cnc3c2NC=NCC3O)c1 (stereo unspecified) | 21 | > 7.5 |  | 
3 | COC(=O)c1ccccc1OCCn1cnc2c1NC=NCC2O (stereo unspecified) | 60.6 | 2.3 |  | 
4 | O=C(O)c1ccc(Cn2cnc3c2NC=NCC3O)cc1 (stereo unspecified) | > 125 | > 7.5 |  | 
5 | CC(C)c1cccc(C(=O)O)c1CCCn1cnc2c1NC=NCC2O (stereo unspecified) | 83.1 | > 7.5 |  | 
6 | O=C(O)c1ccccc1OCCn1cnc2c1NC=NCC2O (stereo unspecified) | 31.3 | 270 |  | 
7 | COC(=O)c1ccccc1SCCn1cnc2c1NC=NCC2O (stereo unspecified) | 37.9 | 11.9 |  | 
8 | COC(=O)c1ccccc1CCCn1cnc2c1NC=NCC2O (stereo unspecified) | 32.7 | 0.16 |  | 
9 | COC(=O)c1ccc(C)cc1CCCn1cnc2c1NC=NCC2O (stereo unspecified) | 38 | 0.06 |  | 
10 | O=C(O)Cc1cccc(CCn2cnc3c2NC=NCC3O)c1 (stereo unspecified) | 44.1 | > 500 |  | 
11 | COC(=O)c1cccc(CCCn2cnc3c2NC=NCC3O)c1 (stereo unspecified) | 24.3 | 0.16 |  | 
12 | COC(=O)c1ccc(OC)c(CCCn2cnc3c2NC=NCC3O)c1 (stereo unspecified) | 52.8 | 0.13 |  | 
13 | COC(=O)c1c(F)cccc1CCCn1cnc2c1NC=NCC2O (stereo unspecified) | 1.5 | 0.32 |  | 
14 | COC(=O)c1cc(C)ccc1CCCn1cnc2c1NC=NCC2O (stereo unspecified) | 1.6 | 0.04 |  | 
15 | O=C(O)c1ccc(Cn2cnc3c2NC=NCC3O)o1 (stereo unspecified) | 72 | > 3.4 |  | 
16 | COC(=O)Cc1ccc(Cn2cnc3c2NC=NCC3O)cc1 (stereo unspecified) | 92.6 | 6.7 |  | 
17 | O=C(O)c1cccc(OCCn2cnc3c2NC=NCC3O)c1 (stereo unspecified) | 31.8 | > 7.5 |  | 
18 | CNOC(=O)c1ccc(C)c(CCCn2cnc3c2NC=NCC3O)c1 (stereo unspecified) |  |  | 0.05 | 19.8
19 | COC(=O)c1ccc2ccccc2c1CCCn1cnc2c1NC=NCC2O (stereo unspecified) | 8.3 | 0.18 |  | 
20 | COC(=O)c1ccc(C)c(CCCn2cnc3c2NC=NCC3O)c1 (stereo unspecified) | 22 | 0.08 |  | 
21 | COC(=O)c1ccc(Cn2cnc3c2NC=NCC3O)cc1 (stereo unspecified) | 170 | 8.7 |  | 
22 | O=C(O)Cc1ccc(Cn2cnc3c2NC=NCC3O)cc1 (stereo unspecified) | 92.2 | > 500 |  | 
23 | CC(C)c1cccc(C(=O)O)c1SCCn1cnc2c1NC=NCC2O (stereo unspecified) | > 125 | > 7.5 |  | 
24 | Cc1ccc(C(=O)O)c(CCCn2cnc3c2NC=NCC3O)c1 (stereo unspecified) | 24 | 5.2 |  | 
25 | COC(=O)c1ccc(CCn2cnc3c2NC=NCC3O)cc1 (stereo unspecified) | 160 | 81 |  | 
26 | O=C(O)c1cccc(CCCn2cnc3c2NC=NCC3O)c1 (stereo unspecified) | 23.5 | 2.4 |  | 
27 | CCOC(=O)c1cc(CCn2cnc3c2NC=NCC3O)cc(-c2ccccc2)c1 (stereo unspecified) | 18 | > 7.5 |  | 

The next lines start with results.

Row | Ki [1] [µM] | Ki [2] [µM] | Compound | Ki [3] [µM] | Ki [4] [µM]
28 | 0.35 | > 7.5 | O=C(O)c1ccc(CO)c(CCn2cnc3c2NC=NCC3O)c1 (stereo unspecified) |  | 
29 | 0.57 | > 7.5 | Cc1ccc(CCn2cnc3c2NC=NCC3O)cc1C(=O)O (stereo unspecified) |  | 
30 | 0.19 | > 7.5 | CCCc1ccc(C(=O)O)cc1CCn1cnc2c1NC=NCC2O (stereo unspecified) |  | 
31 | 0.18 | > 7.5 | O=C(O)c1cc(CCn2cnc3c2NC=NCC3O)cc(-c2cccc(Cl)c2)c1 (stereo unspecified) |  | 
32 | 11.8 | > 7.5 | Cc1ccc(CCCn2cnc3c2NC=NCC3O)c(C(=O)O)c1 (stereo unspecified) |  | 
33 | 8.1 | 2.6 | Cc1ccc(C(=O)OCc2ccccc2)cc1CCn1cnc2c1NC=NCC2O (stereo unspecified) |  | 
34 | 14 | 3.8 | CCCc1ccc(C(=O)OC)cc1CCn1cnc2c1NC=NCC2O (stereo unspecified) |  | 
35 | 0.08 | > 7.5 | O=C(O)c1cc(Br)cc(CCn2cnc3c2NC=NCC3O)c1 (stereo unspecified) |  | 
36 | 2.2 | > 7.5 | O=C(O)c1cc(CCn2cnc3c2NC=NCC3O)cs1 (stereo unspecified) |  | 
37 | 12 | > 7.5 | CCOC(=O)c1cc(CCn2cnc3c2NC=NCC3O)ccc1C (stereo unspecified) |  | 
38 | 0.1 | > 100 | Cc1ccc(C(=O)O)cc1CCn1cnc2c1NC=NCC2O (stereo unspecified) |  | 
39 | 0.51 | > 7.5 | O=C(O)c1cccc(CCn2cnc3c2NC=NCC3O)c1 (stereo unspecified) |  | 
40 | 0.29 | > 7.5 | O=C(O)c1cc(CCn2cnc3c2NC=NCC3O)cc(-c2ccc(Cl)cc2)c1 (stereo unspecified) |  | 
41 | 0.22 | > 7.5 | O=C(O)c1cc(CCn2cnc3c2NC=NCC3O)ccc1Cl (stereo unspecified) |  | 
42 | 0.16 | > 7.5 | O=C(O)c1cc(CCn2cnc3c2NC=NCC3O)ccc1F (stereo unspecified) |  | 
43 | 6.6 | 8.9 | CCOC(=O)c1cc(CC)cc(CCn2cnc3c2NC=NCC3O)c1 (stereo unspecified) |  | 
44 | 14 | > 7.5 | COC(=O)c1cccc(C(C)C)c1CCCn1cnc2c1NC=NCC2O (stereo unspecified) |  | 
45 | 0.08 | > 7.5 | CCc1ccc(C(=O)O)cc1CCn1cnc2c1NC=NCC2O (stereo unspecified) |  | 

Row | Ki [1] [µM] | Ki [2] [µM] | Compound | Ki [3] [µM] | Ki [4] [µM]
46 | 11.2 | > 7.5 | O=C(O)Cc1cccc(Cn2cnc3c2NC=NCC3O)c1 (stereo unspecified) |  | 
47 | 15.9 | 5.6 | CCOC(=O)Cc1cccc(Cn2cnc3c2NC=NCC3O)c1 (stereo unspecified) |  | 
48 | 0.19 | > 7.5 | O=C(O)c1cc(CCn2cnc3c2NC=NCC3O)cc(-c2ccc(F)cc2)c1 (stereo unspecified) |  | 
49 | 0.48 | > 7.5 | COc1ccc(C(=O)O)cc1CCn1cnc2c1NC=NCC2O (stereo unspecified) |  | 
50 | 11 | > 7.5 | CCOC(=O)c1ccc(C)c(CCn2cnc3c2NC=NCC3O)c1 (stereo unspecified) |  | 
51 | 9.5 | > 7.5 | O=C(O)c1ccc(CCn2cnc3c2NC=NCC3O)s1 (stereo unspecified) |  | 
52 | 4.2 | 5.6 | COc1ccc(C(=O)O)cc1CCCn1cnc2c1NC=NCC2O (stereo unspecified) |  | 
53 | 5.2 | 1.2 | Cc1ccc(C(=O)O)cc1CCCn1cnc2c1NC=NCC2O (stereo unspecified) |  | 
54 | 4.8 | 1.4 | O=C(O)c1sccc1CCCn1cnc2c1NC=NCC2O (stereo unspecified) |  | 
55 | 2.7 | > 7.5 | CCOC(=O)c1cc(Br)cc(CCn2cnc3c2NC=NCC3O)c1 (stereo unspecified) |  | 
56 | 16 | > 7.5 | COC(=O)c1cccc(CCn2cnc3c2NC=NCC3O)c1 (stereo unspecified) |  | 
57 | 6.3 | 1.8 | O=C(O)c1ccc2ccccc2c1CCCn1cnc2c1NC=NCC2O (stereo unspecified) |  | 
58 | 4.5 | > 500 | O=C(O)c1ccccc1SCCn1cnc2c1NC=NCC2O (stereo unspecified) |  | 
59 | 12.5 | 6.1 | O=C(O)c1ccccc1CCCn1cnc2c1NC=NCC2O (stereo unspecified) |  | 
60 | 0.06 | > 7.5 | CCc1cc(CCn2cnc3c2NC=NCC3O)cc(C(=O)O)c1 (stereo unspecified) |  | 
61 | 9 | > 7.5 | O=C(O)c1c(F)cccc1CCCn1cnc2c1NC=NCC2O (stereo unspecified) |  | 
62 | 13.3 | > 7.5 | O=C(O)c1ccc(CCCn2cnc3c2NC=NCC3O)o1 (stereo unspecified) |  | 
63 | 0.07 | > 7.5 | O=C(O)c1cc(CCn2cnc3c2NC=NCC3O)cc(-c2ccccc2)c1 (stereo unspecified) |  | 
